Experimental data as given in ChEMBL document CHEMBL4118192, “BET bromodomain ligands: Probing the WPF shelf to improve BRD4 bromodomain affinity and metabolic stability” (Bioorg Med Chem, 2018).

Key:
Assay type in all cases: functional
CAKI-1 = assay: Growth inhibition of human CAKI-1 cells after 48 hrs by sulforhodamine B assay; settings: CAKI-1, 48 h
Method in brief: (§1)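 NCI-60 panel screen. Cells were exposed for 48 h at five concentrations between 10 nM and 100 μM. Cellular protein was read by sulforhodamine B staining, and GI50 and total growth inhibition (TGI) concentrations were derived.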

OVCAR-5 = assay: Growth inhibition of human OVCAR5 cells at 10 uM after 48 hrs by sulforhodamine B assay relative to control; settings: OVCAR-5, 48 h, read-out: GI
Method in brief: (§2)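 NCI-60 human cancer cell line screen, single-dose pass: cells exposed to 10 μM for 48 h. Cellular protein content read out by sulforhodamine B staining, and growth inhibition expressed relative to untreated control.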

MCF7 = assay: Growth inhibition of human MCF7 cells after 48 hrs by SRB assay; settings: MCF7, 48 h
Method in brief: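 In-house assay. Cells were seeded into 96-well plates at a density for exponential growth and treated with a concentration range for 48 h. They were then fixed in 10% (w/v) TCA and stained with sulforhodamine B. The 50% growth-inhibitory concentration relative to control cells was calculated as the mean of three repeats ± standard deviation.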

786-0 = assay: Growth inhibition of human 786-0 cells after 48 hrs by sulforhodamine B assay; settings: 786-0, 48 h; method in brief: as §1
SN12C = assay: Growth inhibition of human SN12C cells after 48 hrs by sulforhodamine B assay
Method in brief: (§3)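 NCI-60 panel follow-up: five concentrations from 10 nM to 100 μM, 48 h exposure. Growth read by sulforhodamine B protein staining. GI50 derived from the concentration-response, with the concentration for total growth inhibition (TGI) also recorded when below 100 μM.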

NCI-H460 = assay: Growth inhibition of human NCI-H460 cells at 10 uM after 48 hrs by sulforhodamine B assay relative to control; settings: NCI-H460, 48 h, read-out: GI; method in brief: as §2
HOP-92 = assay: Growth inhibition of human HOP92 cells after 48 hrs by sulforhodamine B assay; settings: HOP-92, 48 h; method in brief: as §1
MDA-MB-231 = assay: Growth inhibition of human MDA-MB-231 cells after 48 hrs by sulforhodamine B assay; settings: MDA-MB-231, 48 h; method in brief: as §1
CCRF-CEM = assay: Growth inhibition of human CCRF-CEM cells at 10 uM after 48 hrs by sulforhodamine B assay relative to control; settings: read-out: GI
Method in brief: (§4)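 NCI-60 single-dose screen at 10 μM for 48 h. Percent growth inhibition was measured by sulforhodamine B staining of cellular protein.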

ACHN [1] = assay: Growth inhibition of human ACHN cells after 48 hrs by sulforhodamine B assay; method in brief: as §1
LOX IMVI = assay: Growth inhibition of human LOXIMVI cells at 10 uM after 48 hrs by sulforhodamine B assay relative to control; settings: read-out: GI; method in brief: as §4
SK-MEL-2 = assay: Growth inhibition of human SK-MEL-2 cells at 10 uM after 48 hrs by sulforhodamine B assay relative to control; settings: SK-MEL-2, 48 h, read-out: GI; method in brief: as §2
KM12 [2] = assay: Growth inhibition of human KM12 cells at 10 uM after 48 hrs by sulforhodamine B assay relative to control; settings: KM12, 48 h, read-out: GI; method in brief: as §4
ACHN [3] = assay: Growth inhibition of human ACHN cells at 10 uM after 48 hrs by sulforhodamine B assay relative to control; settings: read-out: GI; method in brief: as §4
COLO 205 = assay: Growth inhibition of human COLO205 cells at 10 uM after 48 hrs by sulforhodamine B assay relative to control; settings: COLO 205, 48 h, read-out: GI; method in brief: as §4
SF-539 = assay: Growth inhibition of human SF539 cells at 10 uM after 48 hrs by sulforhodamine B assay relative to control; settings: SF-539, 48 h, read-out: GI; method in brief: as §2
A549 = assay: Growth inhibition of human A549/ATCC cells at 10 uM after 48 hrs by sulforhodamine B assay relative to control; settings: A549, 48 h, read-out: GI; method in brief: as §4
MOLT-4 = assay: Growth inhibition of human MOLT4 cells at 10 uM after 48 hrs by sulforhodamine B assay relative to control; settings: MOLT-4, 48 h, read-out: GI; method in brief: as §2
T47D = assay: Growth inhibition of human T47D cells after 48 hrs by sulforhodamine B assay
Method in brief: (§5)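 NCI-60 panel cells treated at five concentrations from 10 nM to 100 μM for 48 h. Read-out by sulforhodamine B protein stain. GI50 and total growth inhibition (TGI, if below 100 μM) taken from the concentration-response data.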

OVCAR-8 = assay: Growth inhibition of human OVCAR8 cells after 48 hrs by sulforhodamine B assay; settings: OVCAR-8, 48 h; method in brief: as §3
SNB-75 = assay: Growth inhibition of human SNB75 cells after 48 hrs by sulforhodamine B assay; settings: SNB-75, 48 h; method in brief: as §3
HL-60(TB) = assay: Growth inhibition of human HL-60(TB) cells after 48 hrs by sulforhodamine B assay; settings: HL-60, 48 h
Method in brief: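 NCI-60 human cancer cell line screen, five concentrations from 10 nM to 100 μM. Growth measured by sulforhodamine B staining of cellular protein content. GI50 derived, with TGI where reached below 100 μM.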

MDA-MB-435 = assay: Growth inhibition of human MDA-MB-435 cells at 10 uM after 48 hrs by sulforhodamine B assay relative to control; settings: MDA-MB-435, 48 h, read-out: GI; method in brief: as §2
DU-145 = assay: Growth inhibition of human DU145 cells after 48 hrs by sulforhodamine B assay; settings: DU-145, 48 h; method in brief: as §1
IGROV-1 = assay: Growth inhibition of human IGROV1 cells after 48 hrs by sulforhodamine B assay; settings: IGROV-1, 48 h; method in brief: as §1
UACC-257 = assay: Growth inhibition of human UACC257 cells after 48 hrs by sulforhodamine B assay; settings: UACC-257, 48 h; method in brief: as §5
OVCAR-3 = assay: Growth inhibition of human OVCAR3 cells at 10 uM after 48 hrs by sulforhodamine B assay relative to control; settings: OVCAR-3, 48 h, read-out: GI; method in brief: as §2
HOP-62 = assay: Growth inhibition of human HOP62 cells at 10 uM after 48 hrs by sulforhodamine B assay relative to control; settings: HOP-62, 48 h, read-out: GI; method in brief: as §4
K562 = assay: Growth inhibition of human K562 cells after 48 hrs by sulforhodamine B assay; settings: K562, 48 h; method in brief: as §1
Hs-578T = assay: Growth inhibition of human Hs 578T cells after 48 hrs by sulforhodamine B assay; method in brief: as §1
BT-549 = assay: Growth inhibition of human BT549 cells after 48 hrs by sulforhodamine B assay; settings: BT-549, 48 h; method in brief: as §1
KM12 [4] = assay: Growth inhibition of human KM12 cells after 48 hrs by sulforhodamine B assay; settings: KM12, 48 h; method in brief: as §1
RPMI-8226 = assay: Growth inhibition of human RPMI8226 cells at 10 uM after 48 hrs by sulforhodamine B assay relative to control; settings: RPMI-8226, 48 h, read-out: GI; method in brief: as §2
SF-295 = assay: Growth inhibition of human SF295 cells at 10 uM after 48 hrs by sulforhodamine B assay relative to control; settings: SF-295, 48 h, read-out: GI; method in brief: as §2

Structure (SMILES)	GI50 (CAKI-1)	inhibition of growth at 10 µM (OVCAR-5)	GI50 (MCF7)	GI50 (786-0)	GI50 (SN12C)	inhibition of growth at 10 µM (NCI-H460)	GI50 (HOP-92)	TGI (HOP-92)	GI50 (MDA-MB-231)	inhibition of growth at 10 µM (CCRF-CEM)	GI50 (ACHN [1])	inhibition of growth at 10 µM (LOX IMVI)	inhibition of growth at 10 µM (SK-MEL-2)	inhibition of growth at 10 µM (KM12 [2])	inhibition of growth at 10 µM (ACHN [3])	inhibition of growth at 10 µM (COLO 205)	inhibition of growth at 10 µM (SF-539)	inhibition of growth at 10 µM (A549)	inhibition of growth at 10 µM (MOLT-4)	GI50 (T47D)	further results
Cc1noc(C)c1-c1cc(O)cc(C(O)c2ccccc2)c1 (stereo not drawn)	4.58 µM	26.7%	1.25 to 1.7 µM	27.1 µM	3.99 µM	32.8%	1.02 µM	72.9 µM	3.92 µM	53.3%	4.76 µM	72.7%	39.6%	46.9%	39.4%	62.9%	37.5%	44.6%	41.3%	7.7 µM	GI50 (OVCAR-8): 8.33 µM; GI50 (SNB-75): 0.423 µM; GI50 (HL-60(TB)): 2.17 µM; TGI (HL-60(TB)): 22.7 µM; inhibition of growth at 10 µM (MDA-MB-435): 56.1%; GI50 (DU-145): 6.95 µM; GI50 (IGROV-1): 23.2 µM; GI50 (UACC-257): 4.66 µM; inhibition of growth at 10 µM (OVCAR-3): 53.3%; inhibition of growth at 10 µM (HOP-62): 52.8%; GI50 (K562): 8.69 µM; GI50 (Hs-578T): 1.93 µM; TGI (Hs-578T): 90.7 µM; GI50 (BT-549): 28.2 µM; GI50 (KM12 [4]): 8.2 µM; inhibition of growth at 10 µM (RPMI-8226): 85.1%; inhibition of growth at 10 µM (SF-295): 57.5%
COc1ccccc1S(=O)(=O)Nc1ccc2c(c1)CN(C)C(=O)N2	3.6 µM	25.5%	1.5 µM	12 µM	6.8 µM	44.2%	1.2 µM	70.8 µM	3.5 µM	51.1%	7.8 µM	70.9%	52.4%	55%	65.3%	61.6%	49.9%	49.5%	61.6%	3.7 µM	GI50 (OVCAR-8): 9.1 µM; GI50 (SNB-75): 0.4 µM; GI50 (HL-60(TB)): 3.4 µM; inhibition of growth at 10 µM (MDA-MB-435): 65.8%; GI50 (DU-145): 28.8 µM; GI50 (IGROV-1): 6.3 µM; GI50 (UACC-257): 3.6 µM; inhibition of growth at 10 µM (OVCAR-3): 67.8%; inhibition of growth at 10 µM (HOP-62): 55.7%; GI50 (K562): 4.6 µM; GI50 (Hs-578T): 1.9 µM; TGI (Hs-578T): 63.1 µM; GI50 (BT-549): 14.8 µM; GI50 (KM12 [4]): 10.7 µM; inhibition of growth at 10 µM (RPMI-8226): 95.7%; inhibition of growth at 10 µM (SF-295): 94.7%
